In ChEMBL document CHEMBL5058577, “EUbOPEN Chemogenomics Library 2 (Multiplex)” (2022):

Tested on: Fibroblast
Experiment: Multiplex assay against human fibroblast
Type: toxicity, cell-based
Summary of the method: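 Live cells were stained at seeding with Hoechst33342, BioTracker Green Microtubule Cytoskeleton Dye, MitoTracker Red and Annexin V Alexa Fluor 680. Following compound addition, they were imaged on a CQ1 microscope at 37°C and 5% CO2 and gated by CellPathfinder machine learning into Hoechst high-intensity objects or normal cells, with normal cells split into healthy, pyknosed or fragmented nuclei and pyknosed cells into mitotic or apoptotic. Tubulin, mitochondrial-mass and membrane-permeability phenotypes are per cents of healthy-nucleus cells.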

[1] = 12 h, 1 µM, compound concentration 1 uM, replicate 1
[2] = 12 h, 1 µM, compound concentration 1 uM, replicate 2
[3] = 12 h, 10 µM, compound concentration 10 uM, replicate 1
[4] = 12 h, 10 µM, compound concentration 10 uM, replicate 2
[5] = 24 h, 1 µM, compound concentration 1 uM, replicate 1
[6] = 24 h, 1 µM, compound concentration 1 uM, replicate 2
[7] = 24 h, 10 µM, compound concentration 10 uM, replicate 1
[8] = 24 h, 10 µM, compound concentration 10 uM, replicate 2
[9] = 48 h, 1 µM, compound concentration 1 uM, replicate 1
[10] = 48 h, 1 µM, compound concentration 1 uM, replicate 2
[11] = 48 h, 10 µM, compound concentration 10 uM, replicate 1
[12] = 48 h, 10 µM, compound concentration 10 uM, replicate 2

SMILES: Cc1ccc(OCC(O)C(C)NC(C)C)c2c1CCC2.Cl (stereo unspecified)
- Population Apoptotic (%) [1]: 36%
- Population Fragmented Nuclei (%) [1]: 10%
- Population Healthy Nuclei (%) [1]: 68%
- Population Hoechst High Intensity Objects (%) [1]: 0%
- Population Membrane Permeable-Phenotype (%) [1]: 0%
- Population Mitochondria Different-Phenotype (%) [1]: 3%
- Population Mitotic Cells (%) [1]: 63%
- Population Normal (%) [1]: 99%
- Population Pyknosed Nuclei (%) [1]: 20%
- Population Tubulin-Different-Phenotype (%) [1]: 26%
- Total Cell Count [1]: 159
- Population Apoptotic (%) [2]: 28%
- Population Fragmented Nuclei (%) [2]: 17%
- Population Healthy Nuclei (%) [2]: 55%
- Population Hoechst High Intensity Objects (%) [2]: 9%
- Population Membrane Permeable-Phenotype (%) [2]: 4%
- Population Mitochondria Different-Phenotype (%) [2]: 7%
- Population Mitotic Cells (%) [2]: 71%
- Population Normal (%) [2]: 90%
- Population Pyknosed Nuclei (%) [2]: 27%
- Population Tubulin-Different-Phenotype (%) [2]: 50%
- Total Cell Count [2]: 210
- Population Apoptotic (%) [3]: 47%
- Population Fragmented Nuclei (%) [3]: 39%
- Population Healthy Nuclei (%) [3]: 47%
- Population Hoechst High Intensity Objects (%) [3]: 1%
- Population Membrane Permeable-Phenotype (%) [3]: 0%
- Population Mitochondria Different-Phenotype (%) [3]: 12%
- Population Mitotic Cells (%) [3]: 52%
- Population Normal (%) [3]: 98%
- Population Pyknosed Nuclei (%) [3]: 12%
- Population Tubulin-Different-Phenotype (%) [3]: 52%
- Total Cell Count [3]: 138
- Population Apoptotic (%) [4]: 25%
- Population Fragmented Nuclei (%) [4]: 33%
- Population Healthy Nuclei (%) [4]: 50%
- Population Hoechst High Intensity Objects (%) [4]: 2%
- Population Membrane Permeable-Phenotype (%) [4]: 7%
- Population Mitochondria Different-Phenotype (%) [4]: 17%
- Population Mitotic Cells (%) [4]: 74%
- Population Normal (%) [4]: 97%
- Population Pyknosed Nuclei (%) [4]: 16%
- Population Tubulin-Different-Phenotype (%) [4]: 54%
- Total Cell Count [4]: 168
- Population Apoptotic (%) [5]: 57%
- Population Fragmented Nuclei (%) [5]: 11%
- Population Healthy Nuclei (%) [5]: 74%
- Population Hoechst High Intensity Objects (%) [5]: 0%
- Population Membrane Permeable-Phenotype (%) [5]: 4%
- Population Mitochondria Different-Phenotype (%) [5]: 5%
- Population Mitotic Cells (%) [5]: 42%
- Population Normal (%) [5]: 100%
- Population Pyknosed Nuclei (%) [5]: 13%
- Population Tubulin-Different-Phenotype (%) [5]: 30%
- Total Cell Count [5]: 154
- Population Apoptotic (%) [6]: 20%
- Population Fragmented Nuclei (%) [6]: 27%
- Population Healthy Nuclei (%) [6]: 46%
- Population Hoechst High Intensity Objects (%) [6]: 15%
- Population Membrane Permeable-Phenotype (%) [6]: 1%
- Population Mitochondria Different-Phenotype (%) [6]: 8%
- Population Mitotic Cells (%) [6]: 80%
- Population Normal (%) [6]: 84%
- Population Pyknosed Nuclei (%) [6]: 26%
- Population Tubulin-Different-Phenotype (%) [6]: 52%
- Total Cell Count [6]: 201
- Population Apoptotic (%) [7]: 35%
- Population Fragmented Nuclei (%) [7]: 39%
- Population Healthy Nuclei (%) [7]: 49%
- Population Hoechst High Intensity Objects (%) [7]: 1%
- Population Membrane Permeable-Phenotype (%) [7]: 1%
- Population Mitochondria Different-Phenotype (%) [7]: 13%
- Population Mitotic Cells (%) [7]: 64%
- Population Normal (%) [7]: 98%
- Population Pyknosed Nuclei (%) [7]: 11%
- Population Tubulin-Different-Phenotype (%) [7]: 63%
- Total Cell Count [7]: 151
- Population Apoptotic (%) [8]: 36%
- Population Fragmented Nuclei (%) [8]: 35%
- Population Healthy Nuclei (%) [8]: 50%
- Population Hoechst High Intensity Objects (%) [8]: 5%
- Population Membrane Permeable-Phenotype (%) [8]: 4%
- Population Mitochondria Different-Phenotype (%) [8]: 14%
- Population Mitotic Cells (%) [8]: 63%
- Population Normal (%) [8]: 94%
- Population Pyknosed Nuclei (%) [8]: 13%
- Population Tubulin-Different-Phenotype (%) [8]: 65%
- Total Cell Count [8]: 168
- Population Apoptotic (%) [9]: 64%
- Population Fragmented Nuclei (%) [9]: 16%
- Population Healthy Nuclei (%) [9]: 71%
- Population Hoechst High Intensity Objects (%) [9]: 4%
- Population Membrane Permeable-Phenotype (%) [9]: 0%
- Population Mitochondria Different-Phenotype (%) [9]: 1%
- Population Mitotic Cells (%) [9]: 35%
- Population Normal (%) [9]: 95%
- Population Pyknosed Nuclei (%) [9]: 11%
- Population Tubulin-Different-Phenotype (%) [9]: 23%
- Total Cell Count [9]: 155
- Population Apoptotic (%) [10]: 34%
- Population Fragmented Nuclei (%) [10]: 37%
- Population Healthy Nuclei (%) [10]: 42%
- Population Hoechst High Intensity Objects (%) [10]: 11%
- Population Membrane Permeable-Phenotype (%) [10]: 5%
- Population Mitochondria Different-Phenotype (%) [10]: 8%
- Population Mitotic Cells (%) [10]: 65%
- Population Normal (%) [10]: 88%
- Population Pyknosed Nuclei (%) [10]: 20%
- Population Tubulin-Different-Phenotype (%) [10]: 60%
- Total Cell Count [10]: 196
- Population Apoptotic (%) [11]: 71%
- Population Fragmented Nuclei (%) [11]: 35%
- Population Healthy Nuclei (%) [11]: 50%
- Population Hoechst High Intensity Objects (%) [11]: 1%
- Population Membrane Permeable-Phenotype (%) [11]: 0%
- Population Mitochondria Different-Phenotype (%) [11]: 9%
- Population Mitotic Cells (%) [11]: 28%
- Population Normal (%) [11]: 98%
- Population Pyknosed Nuclei (%) [11]: 13%
- Population Tubulin-Different-Phenotype (%) [11]: 68%
- Total Cell Count [11]: 155
- Population Apoptotic (%) [12]: 60%
- Population Fragmented Nuclei (%) [12]: 39%
- Population Hoechst High Intensity Objects (%) [12]: 7%
- Population Membrane Permeable-Phenotype (%) [12]: 5%
- Population Mitochondria Different-Phenotype (%) [12]: 10%
- Population Mitotic Cells (%) [12]: 40%
- Population Normal (%) [12]: 92%
- Population Pyknosed Nuclei (%) [12]: 10%
- Population Tubulin-Different-Phenotype (%) [12]: 63%
- Total Cell Count [12]: 157
